According to PubChem BioAssay:
Records with an inconclusive call do not appear.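 How the source made its calls, unless noted: active means cell viability at or below a set limit in both duplicate runs, the limit being the all-compound median minus 4 SD (cut at about 23% in these data, passing the limit was not always enough); inconclusive means no clear call, values can overlap the other calls; inactive means the rest.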

Legend:
[1] = S. cerevisiae growth inhibition in permissive medium (OD615), pilot counter-assay for S. cerevisiae lifespan shortening project, permissive growth control (AID 705;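 active means growth inhibition above 25% in both replicates, a cutoff set 3 SD above the mean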); details: OD615, 24 h, at 10 µM, active compounds read high
Summary of the method: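 assay system = Saccharomyces cerevisiae strain carrying genetically modified DeaD replicative-lifespan system | medium = SC raffinose/galactose permissive medium | dosing = 10 µM single dose, 0.25% DMSO | schedule = 24 h compound exposure at 30 °C after 4 h pre-growth | measured by = OD at 615 nm | read-out basis = growth inhibition from lowered OD615 after 24 h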

[2] = S. cerevisiae growth inhibition in restrictive medium, OD615, pilot screen, restrictive growth control, yeast lifespan reduction project (AID 706;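 active means growth inhibition above a set limit, 3 SD over mean compound inhibition, in both replicates, cut at about 43% in these data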;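 further: modified DeaD lifespan yeast strain shifted to restrictive glucose medium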); details: OD615, 48 h, at 10 µM, active compounds read high
Summary of the method: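 Buffer or medium: CSMM-D glucose medium. Material: genetically modified Saccharomyces cerevisiae, DeaD replicative lifespan assay strain. Times: 48 h compound exposure at 30 °C. Measured by: optical density at 615 nm.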

[3] = doxorubicin toxicity protection in MRP-1 cells – H69AR cells, CellTiter-Glo, duplicate, MRP-1 activator project, pilot screen (AID 807;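 active means viability increase at or above a cutoff of the median across tested compounds plus 3 SD, cut at about 8.5% in these data, passing the limit was not always enough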;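 further: compound pretreatment 18-22 h then 72 h combined with doxorubicin; 0% = doxorubicin alone and 100% = vehicle without doxorubicin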); details: H69AR viability with doxorubicin, CellTiter-Glo luminescence; at 10 µM; active compounds read high
[4] = viability of HCT116 without oncogenic beta-catenin – human colon tumor cells, pilot screen (AID 823); details: HCT116 beta-catenin knockout viability, CellTiter-Glo, 60 h; at 10 µM; active compounds read low;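 further: 0% = wells killed by 20 µM Hyamine and 100% = untreated DMSO cell wells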
[5] = viability of PTEN-null HCT116 cells – cell-based, HCT116 clonal line, CellTiter-Glo, pilot screen (AID 824;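 active means viability at or below 27.92% in each of two runs, the all-compound median minus 4 SD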;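 further: 0% = 20 µM Hyamine control and 100% = vehicle cell control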); details: HCT116 PTEN-deleted viability, 60 h, at 10 µM, active compounds read low
[6] = RAM pathway blockade in budding yeast – dse1pr::URA3 reporter, 5-FOA selection, pilot screen (AID 869;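 active means inhibition over a set limit, the all-compound mean plus 3 SD, in both replicate runs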;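 further: 0% = DMSO wells with no growth and 100% = 10 µM 1-NA-PP1 with full growth; RAM network block rescues cells from 5-FOA so hits raise OD615 growth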); details: S. cerevisiae dse1pr::URA3 5-FOA growth, OD615, 2 d; at 10 µM; active compounds read high; strain carries analog-sensitive mutant Cbk1 kinase
[7] = RAM signaling pathway blockade in yeast – S. cerevisiae, Pdr1DBD-CYC8 efflux-inhibited sensitized strain, primary screen (AID 1298;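 active means RAM network inhibition above 8.4% in each of two replicates, 3 SD over the compound average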;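 further: 0% = DMSO untreated cells without growth and 100% = 10 µM 1-NA-PP1 full growth; higher means more yeast growth rescued from 5-FOA killing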); details: S. cerevisiae cbk1-as DSE1-URA3 strain, 5-FOA growth OD615, 2 d; at 50 µM; active compounds read high

CN(C)c1nc2c(c(=O)[nH]c(=O)n2C)n1Cc1ccc(F)cc1
inactive: growth inhibition [1] -2.72% | growth inhibition [2] 6.59% | viability increase [3] -0.31% | viability [4] 107% | viability [5] 100% | inhibition [6] 1.74% | RAM network inhibition [7] 2.1%

Cc1ccc(-c2nc(CS(=O)CC(=O)NCCN3CCOCC3)c(C)o2)cc1 (configuration not stated)
inactive: growth inhibition [1] -6.06% | growth inhibition [2] 2.29% | viability increase [3] -0.04% | viability [4] 92.9% | viability [5] 98% | inhibition [6] 1.84% | RAM network inhibition [7] 2.15%

Cc1cccn2c(=O)c3cc(C(=O)NC4CCS(=O)(=O)C4)sc3nc12 (configuration not stated)
inactive: growth inhibition [1] -6% | growth inhibition [2] 1.39% | viability increase [3] -2.99% | viability [4] 101% | viability [5] 97.2% | inhibition [6] 2.06% | RAM network inhibition [7] 0.09%

O=C(CN1C(=O)CSc2ncccc21)N1CCOCC1
inactive: growth inhibition [1] 7% | growth inhibition [2] -0.87% | viability increase [3] -0.22% | viability [4] 97.9% | viability [5] 101% | inhibition [6] -0.115% | RAM network inhibition [7] 7.38%

CCCCCn1c(SCC(=O)OC)nc2c1c(=O)[nH]c(=O)n2C
inactive: growth inhibition [1] -16.6% | growth inhibition [2] -10.6% | viability increase [3] -0.86% | viability [4] 103% | viability [5] 102% | inhibition [6] 1.29% | RAM network inhibition [7] 0.79%

CCOC(=O)c1sc(NC(=O)C2CCCO2)c(C(=O)OCC)c1C (configuration not stated)
inactive: growth inhibition [1] -9.48% | growth inhibition [2] -8.48% | viability increase [3] -2.56% | viability [4] 102% | viability [5] 93% | inhibition [6] 1.31% | RAM network inhibition [7] 2.09%

O=S(=O)(NCC(c1cccnc1)N1CCN(Cc2ccccc2)CC1)c1ccccc1 (configuration not stated)
inactive: growth inhibition [1] -10% | growth inhibition [2] -15.8% | viability increase [3] -2.02% | viability [4] 101% | viability [5] 92.8% | inhibition [6] 1.57% | RAM network inhibition [7] 0.96%

CCOC(=O)C1=C(C)NC(=O)NC1c1ccc(N(C)C)cc1 (configuration not stated)
inactive: growth inhibition [1] -12.3% | growth inhibition [2] -5.65% | viability increase [3] -2.7% | viability [4] 96.9% | viability [5] 92.9% | inhibition [6] 2.35% | RAM network inhibition [7] 5.85%

COc1ccc(-n2cnnc2)cc1
inactive: growth inhibition [1] -1.44% | growth inhibition [2] -0.83% | viability increase [3] -2.88% | viability [4] 98.2% | viability [5] 101% | inhibition [6] 1.05% | RAM network inhibition [7] -0.78%

COc1ccc(NC(=O)C2c3cc(OC)c(OC)cc3C(=O)N(C)C2c2cccnc2)cc1OC (configuration not stated)
inactive: growth inhibition [1] -1.76% | growth inhibition [2] -0.86% | viability increase [3] -3.2% | viability [4] 94.8% | viability [5] 95.5% | inhibition [6] 0.645% | RAM network inhibition [7] 4.68%

Cc1cccc(NC(=O)C2CCCN(S(=O)(=O)c3cccc4cccnc34)C2)c1 (configuration not stated)
inactive: growth inhibition [1] -13.1% | growth inhibition [2] -9.72% | viability increase [3] -1.92% | viability [4] 87.2% | viability [5] 74.6% | inhibition [6] 2.15% | RAM network inhibition [7] 3.91%

O=c1sc(N2CCN(c3ccccc3F)CC2)nc2ccsc12
inactive: growth inhibition [1] -7.07% | growth inhibition [2] -8.01% | viability increase [3] -1.94% | viability [4] 85.3% | viability [5] 81.9% | inhibition [6] 3.63% | RAM network inhibition [7] 7.46%

CCCCOc1ccccc1NC(=O)CC1SC(=NCC)N(CC)C1=O (configuration not stated)
inactive: growth inhibition [1] -9.35% | growth inhibition [2] -0.705% | viability increase [3] -2.29% | viability [4] 85.6% | viability [5] 81.3% | inhibition [6] 1.08% | RAM network inhibition [7] 2.04%

CC1CN(S(=O)(=O)c2ccc(C(=O)Nc3sc4c(c3C(N)=O)CCN(C)C4)cc2)CC(C)O1 (configuration not stated)
inactive: growth inhibition [1] -6.76% | growth inhibition [2] -7.93% | viability increase [3] -0.69% | viability [4] 91.9% | viability [5] 97.7% | inhibition [6] 1.35% | RAM network inhibition [7] 5.2%

Cc1ccc(O)c(C(=O)c2cnn(C(=O)Cc3csc(C)n3)c2)c1
inactive: growth inhibition [1] -1.97% | growth inhibition [2] 1.6% | viability increase [3] -0.48% | viability [4] 98.9% | viability [5] 88.3% | inhibition [6] -0.5% | RAM network inhibition [7] -1.67%

CCOC(=O)c1cc2c(=O)n3ccccc3nc2n(CCCOC)c1=NC(=O)c1cccnc1
inactive: growth inhibition [1] -0.71% | growth inhibition [2] -4.29% | viability increase [3] -4.22% | viability [4] 112% | viability [5] 93.7% | inhibition [6] 0.775% | RAM network inhibition [7] 3.03%

COc1cc(OC)cc(C(=O)OCn2nnc3ccccc3c2=O)c1
inactive: growth inhibition [1] -9.62% | growth inhibition [2] -4.46% | viability increase [3] -0.87% | viability [4] 101% | viability [5] 96.1% | inhibition [6] 1.33% | RAM network inhibition [7] 7.22%

CCOc1ccc(-n2c(SC(C)C(=O)OC)nc3c(c2=O)SCC3)cc1 (configuration not stated)
inactive: growth inhibition [1] -6.67% | growth inhibition [2] -19.6% | viability increase [3] -1.08% | viability [4] 89.6% | viability [5] 92.2% | inhibition [6] 0.355% | RAM network inhibition [7] 5.59%

CCc1c(C)sc(NC(=O)c2cc(C)no2)c1C#N
inactive: growth inhibition [1] 1.33% | growth inhibition [2] 8.59% | viability increase [3] -0.5% | viability [4] 99% | viability [5] 93.4% | inhibition [6] 1.31% | RAM network inhibition [7] 6.13%

O=C(NCc1ccco1)C1CCCN(S(=O)(=O)c2cccc3cccnc23)C1 (configuration not stated)
inactive: growth inhibition [1] -10.6% | growth inhibition [2] -8.38% | viability increase [3] -4.15% | viability [4] 96.4% | viability [5] 94.4% | inhibition [6] 0.595% | RAM network inhibition [7] 0.89%

CCOC(=O)c1ccc(NS(=O)(=O)c2cc(-c3nnnn3CC)ccc2OC)cc1
inactive: growth inhibition [1] -0.78% | growth inhibition [2] -5.39% | viability increase [3] -2.01% | viability [4] 92.5% | viability [5] 90.2% | inhibition [6] 1.56% | RAM network inhibition [7] 6.36%

Cc1ccc2oc(=O)c3cnn(CC(=O)NCCN(C)C)c3c2c1
inactive: growth inhibition [1] -13% | growth inhibition [2] -11.6% | viability increase [3] 0.12% | viability [4] 101% | viability [5] 97.7% | inhibition [6] 0.365% | RAM network inhibition [7] 0.55%

COCn1c(-c2cccc(Br)c2)nc2ccccc21
inactive: growth inhibition [1] -10.2% | growth inhibition [2] 3.42% | viability increase [3] -4.2% | viability [4] 85.2% | viability [5] 86.8% | inhibition [6] 1.17% | RAM network inhibition [7] 3.8%

O=S(=O)(c1cc(Cl)ccc1Cl)N1CCN(Cc2ccc3c(c2)OCO3)CC1
inactive: growth inhibition [1] -18.5% | growth inhibition [2] -8.86% | viability increase [3] 0.21% | viability [4] 94.8% | viability [5] 83.7% | inhibition [6] 0.37% | RAM network inhibition [7] 2.23%

CCOCCn1c(N(C)Cc2ccccc2)nc2c1c(=O)[nH]c(=O)n2C
inactive: growth inhibition [1] -10.9% | growth inhibition [2] -6.11% | viability increase [3] 0.04% | viability [4] 101% | viability [5] 95.6% | inhibition [6] 0.985% | RAM network inhibition [7] 5.77%

Cc1nc(C)c(C(=O)Nc2cccc(C)c2C)o1
inactive: growth inhibition [1] -5.6% | growth inhibition [2] -15.8% | viability increase [3] -3.05% | viability [4] 109% | viability [5] 90.1% | inhibition [6] 3.58% | RAM network inhibition [7] 1.53%

Cc1ccc(-n2nc3ccc(N)cc3n2)cc1
inactive: growth inhibition [1] -12.9% | growth inhibition [2] 5.77% | viability increase [3] -5.26% | viability [4] 80% | viability [5] 78.5% | inhibition [6] 2.38% | RAM network inhibition [7] 2.79%

O=C(CN1CCOc2ccccc21)NC1CCN(Cc2ccccc2)CC1
inactive: growth inhibition [1] -5.57% | growth inhibition [2] -4.21% | viability increase [3] -3.28% | viability [4] 77% | viability [5] 85.5% | inhibition [6] 3.18% | RAM network inhibition [7] 5.65%

CCN(CCCNC(=O)Cn1ncc2c(=O)oc3ccccc3c21)c1cccc(C)c1
inactive: growth inhibition [1] 1.03% | growth inhibition [2] 9.37% | viability increase [3] -2.09% | viability [4] 89.9% | viability [5] 87.5% | inhibition [6] 2.57% | RAM network inhibition [7] 3.72%

Cc1oc(-c2ccccc2)nc1CS(=O)CC(=O)N1CCc2ccccc2C1 (configuration not stated)
inactive: growth inhibition [1] 5.38% | growth inhibition [2] 22.9% | viability increase [3] -2.89% | viability [4] 97.8% | viability [5] 99.8% | inhibition [6] 1.62% | RAM network inhibition [7] 1.69%

CCOC(=O)C1CCCN(c2c(NCCCN3CCCC(C)C3)c(=O)c2=O)C1 (configuration not stated)
inactive: growth inhibition [1] 3.9% | growth inhibition [2] 3.15% | viability increase [3] -0.04% | viability [4] 99.1% | viability [5] 94.4% | inhibition [6] 2.96% | RAM network inhibition [7] -0.87%

Cc1cc(C)n(-c2ncnc3sc4c(c23)CC(C)CC4)n1 (configuration not stated)
inactive: growth inhibition [1] -1.99% | growth inhibition [2] 6.4% | viability increase [3] -0.82% | viability [4] 89.7% | viability [5] 90.7% | inhibition [6] 1.6% | RAM network inhibition [7] 0.87%

COc1ccc(S(=O)(=O)Nc2ccc3oc(C)c(C(=O)O)c3c2)cc1
inactive: growth inhibition [1] 3.11% | growth inhibition [2] -3.25% | viability increase [3] -2.36% | viability [4] 95.5% | viability [5] 91.2% | inhibition [6] 1.54% | RAM network inhibition [7] 3.39%

CCOc1ccc(N(C(C)C(=O)Nc2ccc(OC)cc2)S(C)(=O)=O)cc1 (configuration not stated)
inactive: growth inhibition [1] -10.2% | growth inhibition [2] -1.65% | viability increase [3] 0.78% | viability [4] 103% | viability [5] 90.2% | inhibition [6] 1% | RAM network inhibition [7] 3.17%

COc1cccc(CN2CCNC(=O)C2CC(=O)O)c1OC (configuration not stated)
inactive: growth inhibition [1] -18.3% | growth inhibition [2] -12.7% | viability increase [3] -2.76% | viability [4] 101% | viability [5] 97% | inhibition [6] 1.81% | RAM network inhibition [7] 2.85%

O=C1C(C=NCc2cccnc2)=C(O)c2ccccc21
inactive: growth inhibition [1] -6.25% | growth inhibition [2] -0.095% | viability increase [3] -2.11% | viability [4] 94.1% | viability [5] 93.4% | inhibition [6] 1.67% | RAM network inhibition [7] 2.36%
